Laboratory results from ChEMBL document CHEMBL1240504, “Synthesis of substituted thieno[2,3-d]pyrimidine-2,4-dithiones and their S-glycoside analogues as potential antiviral and antibacterial agents” (Eur J Med Chem, 2010).
≈ marks a conversion by molar mass, not a printed value.

Columns and labels:
Human alphaherpesvirus 1 [1] = test: Antiviral activity against HSV1 infected in african green monkey Vero cells after 6 hrs by plaque reduction assay; assay type: functional; set-up: scale not given: the % may be the effect or the level left
In short: (§1)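 Modified plaque reduction in 96-well trays with no thickening overlay. Compounds dissolved in DMSO and diluted into medium, then serially diluted and added in triplicate to confluent Vero monolayers. Titred HSV-1 added in medium with 10% calf serum. Incubated 6 h at 37 °C, 5% CO2. Cells fixed with 3.7% formaldehyde and examined visually. The end-point concentration was taken from the dilution series.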

Vero = test: Cytotoxicity against african green monkey Vero cells assessed as loss of monolayer present around the plaques; assay type: cell-based; conditions: Chlorocebus sabaeus
In short: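 Vero monolayers in serial-dilution trays with HSV-1, run in triplicate, 6 h at 37 °C, 5% CO2. Cells fixed with 3.7% formaldehyde and examined visually. IC50 is the concentration giving about 50% loss of the monolayer around HSV-1 plaques.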

[2] = tested on: Human immunodeficiency virus 1; test: Antiviral activity against HIV1 infected in human CEM cells assessed as protection against virus-induced cytopathic effect after 6 days by XTT assay; assay type: functional, organism-based; conditions: Human immunodeficiency virus 1, CCRF-CEM, 144 h
In short: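 CEM T4 lymphocytes received serially diluted compounds (DMSO stock diluted 1:100 in medium, 1:200 final dilution), then HIV-1. Incubated 6 days at 37 °C, 5% CO2. Formazan read spectrophotometrically after XTT, with microscopic check for viable cells. EC50 is the concentration giving 50% protection against the HIV cytopathic effect. AZT-treated wells served as positive control.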

CCRF-CEM = test: Cytotoxicity against […] human CEM cells after 6 days by XTT assay; assay type: cell-based; conditions: 144 h
In short: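 Uninfected CEM cultures given serial compound dilutions (DMSO, 1:200 final dilution). Incubated 6 days at 37 °C, 5% CO2, then read by XTT formazan. IC50 is the molar concentration causing 50% inhibition of cell growth.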

[3] = Therapeutic index, ratio of IC50 for human CEM cells to EC50 for HIV1; assay type: cell-based, CCRF-CEM; conditions: read-out: Ratio IC50/EC50
In short: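 CEM T4 lymphocytes, with or without HIV-1, were incubated with serially diluted compounds (DMSO solution diluted 1:100 in medium; 1:200 final dilution after cells and virus were added) at 37 °C in 5% CO2 for 6 days. Controls were untreated and AZT-treated. Read-out was XTT formazan, measured spectrophotometrically plus microscopy. EC50 is 50% protection from cytopathic effect; IC50 is 50% growth inhibition in uninfected cultures.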

Escherichia coli [4] = test: Antibacterial activity against Escherichia coli MTCC 41 after 12 to 16 hrs by turbidity assay; assay type: functional
In short: (§2)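 Broth dilution MIC in LB broth. Tubes inoculated, incubated 12–16 h and scored by eye for turbidity (growth) versus clear (no growth).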

Escherichia coli [5] = test: Antibacterial activity against Escherichia coli MTCC 41 at 128 mg/ml after 16 hrs by disk diffusion test; assay type: functional; set-up: dose or concentration left out as unconfirmed; conditions: MTCC 41, 16 h, read-out: IZ
Escherichia coli [6] = test: Antibacterial activity against Escherichia coli MTCC 41 at 64 mg/ml after 16 hrs by disk diffusion test; assay type: functional; set-up: dose or concentration left out as unconfirmed; conditions: MTCC 41, 16 h, read-out: IZ
Staphylococcus aureus [7] = test: Antibacterial activity against Staphylococcus aureus MTCC 1144 after 12 to 16 hrs by turbidity assay; assay type: functional; in short: as §2
Staphylococcus aureus [8] = test: Antibacterial activity against Staphylococcus aureus MTCC 1144 at 128 mg/ml after 16 hrs by disk diffusion test; assay type: functional; set-up: dose or concentration left out as unconfirmed; conditions: MTCC 1144, 16 h, read-out: IZ
Staphylococcus aureus [9] = test: Antibacterial activity against Staphylococcus aureus MTCC 1144 at 64 mg/ml after 16 hrs by disk diffusion test; assay type: functional; conditions: MTCC 1144, 16 h, read-out: IZ
In short: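 Disk diffusion (zone of inhibition). Bacterial isolate spread evenly over an agar plate. A filter disk carrying a known amount of compound was placed on the surface and the compound left to diffuse. The inhibition zone in the lawn was read after 16 h incubation.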

Pseudomonas putida [10] = test: Antibacterial activity against ampicillin-resistant Pseudomonas putida MTCC 1072 after 12 to 16 hrs by turbidity assay; assay type: functional; in short: as §2
Pseudomonas putida [11] = test: Antibacterial activity against ampicillin-resistant Pseudomonas putida MTCC 1072 at 128 mg/ml after 16 hrs by disk diffusion test; assay type: functional; set-up: dose or concentration left out as unconfirmed; conditions: MTCC 1072, 16 h, read-out: IZ
Pseudomonas putida [12] = test: Antibacterial activity against ampicillin-resistant Pseudomonas putida MTCC 1072 at 64 mg/ml after 16 hrs by disk diffusion test; assay type: functional; set-up: dose or concentration left out as unconfirmed; conditions: MTCC 1072, 16 h, read-out: IZ
Human alphaherpesvirus 1 [13] = test: Antiviral activity against HSV1 infected in african green monkey Vero cells assessed as minimum antiviral concentration after 6 hrs; assay type: functional; in short: as §1

SMILES | Activity (Human alphaherpesvirus 1 [1]) [%] | IC50 (Vero) [nM] | EC50 [2] [nM] | IC50 (CCRF-CEM) [nM] | selectivity ratio [3] | MIC (Escherichia coli [4]) [µg/mL] | zone of inhibition (Escherichia coli [5]) [mm] | zone of inhibition (Escherichia coli [6]) [mm] | MIC (Staphylococcus aureus [7]) [µg/mL] | zone of inhibition (Staphylococcus aureus [8]) [mm] | zone of inhibition at 64000 µg/mL (Staphylococcus aureus [9]) [mm] | MIC (Pseudomonas putida [10]) [µg/mL] | zone of inhibition (Pseudomonas putida [11]) [mm] | zone of inhibition (Pseudomonas putida [12]) [mm] | MAC (Human alphaherpesvirus 1 [13]) [µM]
CC(=O)OC[C@H]1O[C@@H](Sc2nc3sc4c(c3c(=S)[nH]2)CCCC4)[C@H](OC(C)=O)[C@@H](OC(C)=O)[C@@H]1OC(C)=O | 0 | 560 | > 100000 | > 100000 | > 1 | > 128 | > 2 | < 1 | > 128 | < 1 | < 1 | > 128 | > 2 | > 2 | –
C[C@@]1(CO)[C@H](O)CC[C@@]2(C)[C@H]1CC[C@H]1C[C@@H]3C[C@@]12CC[C@]3(O)CO [APHIDICOLIN] | 100 | 580 | – | – | – | – | – | – | – | – | – | – | – | – | 0.02
CC(=O)OC[C@H]1O[C@@H](Sc2nc3sc4c(c3c(=S)[nH]2)CCCC4)[C@@H](OC(C)=O)[C@@H]1OC(C)=O | 0 | 1390 | > 100000 | > 100000 | > 1 | 64 (≈ 125 µM) | > 3 | > 3 | 64 (≈ 125 µM) | > 3 | > 3 | 128 (≈ 250 µM) | > 3 | < 1 | –
CC(=O)c1nn(-c2ccc(Cl)cc2)c2nc3sc4c(c3c(=S)n12)CCCCC4 | 0 | 70 | > 100000 | > 100000 | > 1 | – | – | – | – | – | – | – | – | – | –
CC(=O)c1nn(-c2ccc(Cl)cc2)c2nc3sc4c(c3c(=S)n12)CCCC4 | 0 | 90 | > 100000 | > 100000 | > 1 | – | – | – | – | – | – | – | – | – | –
Cc1cn([C@H]2C[C@H](N=[N+]=[N-])[C@@H](CO)O2)c(=O)[nH]c1=O [ZIDOVUDINE] | – | – | – | 700 | – | – | – | – | – | – | – | – | – | – | –
CC(=O)OC[C@H]1O[C@@H](Sc2nc3sc4c(c3c(=S)[nH]2)CCCCC4)[C@@H](OC(C)=O)[C@@H]1OC(C)=O | 0 | 1150 | > 100000 | > 100000 | > 1 | > 128 | < 1 | < 1 | > 128 | < 1 | < 1 | > 128 | < 1 | < 1 | –
CC(=O)OC[C@H]1O[C@@H](Sc2nc3sc4c(c3c(=S)[nH]2)CCCCC4)[C@H](OC(C)=O)[C@@H](OC(C)=O)[C@@H]1OC(C)=O | – | – | – | – | – | > 128 | > 2 | > 2 | > 128 | > 2 | > 2 | 128 (≈ 214 µM) | > 3 | > 2 | –
CC(=O)c1nn(-c2ccc([N+](=O)[O-])cc2)c2nc3sc4c(c3c(=S)n12)CCCC4 | – | – | – | – | – | 64 (≈ 150 µM) | > 3 | > 3 | > 128 | > 2 | > 2 | 128 (≈ 301 µM) | > 3 | > 2 | –
OC[C@H]1O[C@@H](Sc2nc3sc4c(c3c(=S)[nH]2)CCCC4)[C@@H](O)[C@@H]1O | 30 | > 1700 | > 100000 | > 100000 | > 1 | 128 (≈ 331 µM) | > 3 | > 2 | > 128 | > 2 | > 2 | 64 (≈ 166 µM) | > 3 | > 3 | 0.29
OC[C@H]1O[C@@H](Sc2nc3sc4c(c3c(=S)[nH]2)CCCCC4)[C@H](O)[C@@H](O)[C@@H]1O | – | – | – | – | – | > 128 | < 1 | < 1 | > 128 | < 1 | < 1 | > 128 | < 1 | < 1 | –
CSc1nc2sc3c(c2c(=S)[nH]1)CCCC3 | 0 | 640 | > 100000 | > 100000 | > 1 | 128 (≈ 477 µM) | > 3 | < 1 | 128 (≈ 477 µM) | > 3 | < 1 | 128 (≈ 477 µM) | > 3 | < 1 | –
OC[C@H]1O[C@@H](Sc2nc3sc4c(c3c(=S)[nH]2)CCCC4)[C@H](O)[C@@H](O)[C@@H]1O | 0 | 610 | > 100000 | > 100000 | > 1 | > 128 | < 1 | < 1 | > 128 | < 1 | < 1 | 128 (≈ 307 µM) | > 3 | < 1 | –
CC1(C)S[C@@H]2[C@H](NC(=O)[C@H](N)c3ccccc3)C(=O)N2[C@H]1C(=O)O [AMPICILLIN] | – | – | – | – | – | 16 (≈ 45.8 µM) | > 5 | > 5 | – | > 5 | > 5 | > 256 | 0 | 0 | –
OC[C@H]1O[C@@H](Sc2nc3sc4c(c3c(=S)[nH]2)CCCCC4)[C@H](O)[C@@H](O)[C@H]1O | 0 | 380 | > 100000 | > 100000 | > 1 | – | – | – | – | – | – | – | – | – | –
CSc1nc2sc3c(c2c(=S)[nH]1)CCCCC3 | 0 | 450 | > 100000 | > 100000 | > 1 | 128 (≈ 453 µM) | > 3 | < 1 | 128 (≈ 453 µM) | > 3 | > 2 | 128 (≈ 453 µM) | > 3 | < 1 | –
S=c1[nH]c(=S)c2c3c(sc2[nH]1)CCCC3 | 0 | 70 | > 100000 | 6500 | > 15.4 | 64 (≈ 252 µM) | > 3 | > 3 | 128 (≈ 503 µM) | > 3 | < 1 | 128 (≈ 503 µM) | > 3 | < 1 | –
CCOC(=O)c1nn(-c2ccc(C)cc2)c2nc3sc4c(c3c(=S)n12)CCCC4 | – | – | – | – | – | 128 (≈ 301 µM) | > 3 | < 1 | 128 (≈ 301 µM) | > 3 | > 2 | 128 (≈ 301 µM) | > 3 | < 1 | –
S=c1c2c3c(sc2nc2n(-c4ccccc4)nc(-c4ccccc4)n12)CCCC3 | – | – | – | – | – | 128 (≈ 309 µM) | > 3 | < 1 | 128 (≈ 309 µM) | > 3 | < 1 | 128 (≈ 309 µM) | > 3 | < 1 | –
S=c1[nH]c(=S)c2c3c(sc2[nH]1)CCCCC3 | 0 | 90 | > 100000 | 5250 | > 19.1 | 64 (≈ 238 µM) | > 3 | > 3 | > 128 | > 2 | > 2 | 128 (≈ 477 µM) | > 3 | > 2 | –
